System: HEK-293T
Assay: Multiplex assay against HEK293T;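 for Population Tubulin-Different-Phenotype (%): share of the cells with healthy nuclei that show this phenotype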
Assay type: toxicity, cell-based
Settings: human
Method in brief: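 Four dyes were applied at seeding to live cells: Hoechst33342, BioTracker Green Microtubule Cytoskeleton Dye, MitoTracker Red and Annexin V Alexa Fluor 680. Imaging after compound addition used a CQ1 microscope at 37°C and 5% CO2. CellPathfinder machine-learning gating then sorted cells into Hoechst high-intensity objects or normal cells, normal cells into healthy, pyknosed or fragmented nuclei, and pyknosed cells into mitotic or apoptotic, with tubulin, mitochondrial-mass and membrane-permeability phenotypes given as per cents of healthy-nucleus cells.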

[1] = 12 h, 1 µM, compound concentration 1 uM, replicate 1
[2] = 12 h, 1 µM, compound concentration 1 uM, replicate 2
[3] = 12 h, 10 µM, compound concentration 10 uM, replicate 1
[4] = 12 h, 10 µM, compound concentration 10 uM, replicate 2
[5] = 24 h, 1 µM, compound concentration 1 uM, replicate 1
[6] = 24 h, 1 µM, compound concentration 1 uM, replicate 2
[7] = 24 h, 10 µM, compound concentration 10 uM, replicate 1
[8] = 24 h, 10 µM, compound concentration 10 uM, replicate 2
[9] = 48 h, 1 µM, compound concentration 1 uM, replicate 1
[10] = 48 h, 1 µM, compound concentration 1 uM, replicate 2
[11] = 48 h, 10 µM, compound concentration 10 uM, replicate 1
[12] = 48 h, 10 µM, compound concentration 10 uM, replicate 2

COc1ccc(-c2ccc3c(N4CCOCC4)nc(N4C[C@@H](C)O[C@@H](C)C4)nc3n2)cc1CO [Ku-0063794]
Population Apoptotic (%) [1]: 17% | Population Fragmented Nuclei (%) [1]: 21% | Population Healthy Nuclei (%) [1]: 63% | Population Hoechst High Intensity Objects (%) [1]: 20% | Population Membrane Permeable-Phenotype (%) [1]: 6% | Population Mitochondria Different-Phenotype (%) [1]: 3% | Population Mitotic Cells (%) [1]: 82% | Population Normal (%) [1]: 79% | Population Pyknosed Nuclei (%) [1]: 14% | Population Tubulin-Different-Phenotype (%) [1]: 3% | Total Cell Count [1]: 492 | Population Apoptotic (%) [2]: 8% | Population Fragmented Nuclei (%) [2]: 12% | Population Healthy Nuclei (%) [2]: 82% | Population Hoechst High Intensity Objects (%) [2]: 2% | Population Membrane Permeable-Phenotype (%) [2]: 1% | Population Mitochondria Different-Phenotype (%) [2]: 4% | Population Mitotic Cells (%) [2]: 91% | Population Normal (%) [2]: 97% | Population Pyknosed Nuclei (%) [2]: 4% | Population Tubulin-Different-Phenotype (%) [2]: 5% | Total Cell Count [2]: 1701 | Population Apoptotic (%) [3]: 41% | Population Fragmented Nuclei (%) [3]: 31% | Population Healthy Nuclei (%) [3]: 63% | Population Hoechst High Intensity Objects (%) [3]: 52% | Population Membrane Permeable-Phenotype (%) [3]: 11% | Population Mitochondria Different-Phenotype (%) [3]: 10% | Population Mitotic Cells (%) [3]: 58% | Population Normal (%) [3]: 47% | Population Pyknosed Nuclei (%) [3]: 4% | Population Tubulin-Different-Phenotype (%) [3]: 12% | Total Cell Count [3]: 726 | Population Apoptotic (%) [4]: 40% | Population Fragmented Nuclei (%) [4]: 11% | Population Healthy Nuclei (%) [4]: 87% | Population Hoechst High Intensity Objects (%) [4]: 27% | Population Membrane Permeable-Phenotype (%) [4]: 4% | Population Mitochondria Different-Phenotype (%) [4]: 15% | Population Mitotic Cells (%) [4]: 60% | Population Normal (%) [4]: 72% | Population Pyknosed Nuclei (%) [4]: 1% | Population Tubulin-Different-Phenotype (%) [4]: 17% | Total Cell Count [4]: 1160 | Population Apoptotic (%) [5]: 19% | Population Fragmented Nuclei (%) [5]: 19% | Population Healthy Nuclei (%) [5]: 71% | Population Hoechst High Intensity Objects (%) [5]: 11% | Population Membrane Permeable-Phenotype (%) [5]: 8% | Population Mitochondria Different-Phenotype (%) [5]: 2% | Population Mitotic Cells (%) [5]: 80% | Population Normal (%) [5]: 88% | Population Pyknosed Nuclei (%) [5]: 8% | Population Tubulin-Different-Phenotype (%) [5]: 7% | Total Cell Count [5]: 554 | Population Apoptotic (%) [6]: 12% | Population Fragmented Nuclei (%) [6]: 33% | Population Healthy Nuclei (%) [6]: 64% | Population Hoechst High Intensity Objects (%) [6]: 4% | Population Membrane Permeable-Phenotype (%) [6]: 5% | Population Mitochondria Different-Phenotype (%) [6]: 0% | Population Mitotic Cells (%) [6]: 87% | Population Normal (%) [6]: 95% | Population Pyknosed Nuclei (%) [6]: 1% | Population Tubulin-Different-Phenotype (%) [6]: 6% | Total Cell Count [6]: 2828 | Population Apoptotic (%) [7]: 27% | Population Fragmented Nuclei (%) [7]: 31% | Population Healthy Nuclei (%) [7]: 65% | Population Hoechst High Intensity Objects (%) [7]: 52% | Population Membrane Permeable-Phenotype (%) [7]: 11% | Population Mitochondria Different-Phenotype (%) [7]: 9% | Population Mitotic Cells (%) [7]: 72% | Population Normal (%) [7]: 47% | Population Pyknosed Nuclei (%) [7]: 3% | Population Tubulin-Different-Phenotype (%) [7]: 17% | Total Cell Count [7]: 759 | Population Apoptotic (%) [8]: 12% | Population Fragmented Nuclei (%) [8]: 26% | Population Healthy Nuclei (%) [8]: 71% | Population Hoechst High Intensity Objects (%) [8]: 24% | Population Membrane Permeable-Phenotype (%) [8]: 9% | Population Mitochondria Different-Phenotype (%) [8]: 4% | Population Mitotic Cells (%) [8]: 88% | Population Normal (%) [8]: 75% | Population Pyknosed Nuclei (%) [8]: 2% | Population Tubulin-Different-Phenotype (%) [8]: 32% | Total Cell Count [8]: 1535

Cc1cn(-c2cc(NC(=O)c3ccc(C)c(Nc4nccc(-c5cccnc5)n4)c3)cc(C(F)(F)F)c2)cn1 [NILOTINIB]
Population Apoptotic (%) [1]: 65% | Population Fragmented Nuclei (%) [1]: 10% | Population Hoechst High Intensity Objects (%) [1]: 17% | Population Membrane Permeable-Phenotype (%) [1]: 2% | Population Mitochondria Different-Phenotype (%) [1]: 92% | Population Mitotic Cells (%) [1]: 34% | Population Normal (%) [1]: 82% | Population Pyknosed Nuclei (%) [1]: 51% | Population Tubulin-Different-Phenotype (%) [1]: 98% | Total Cell Count [1]: 215 | Population Apoptotic (%) [2]: 21% | Population Fragmented Nuclei (%) [2]: 7% | Population Healthy Nuclei (%) [2]: 37% | Population Hoechst High Intensity Objects (%) [2]: 6% | Population Membrane Permeable-Phenotype (%) [2]: 10% | Population Mitochondria Different-Phenotype (%) [2]: 10% | Population Mitotic Cells (%) [2]: 78% | Population Normal (%) [2]: 93% | Population Pyknosed Nuclei (%) [2]: 55% | Population Tubulin-Different-Phenotype (%) [2]: 15% | Total Cell Count [2]: 164 | Population Apoptotic (%) [3]: 91% | Population Fragmented Nuclei (%) [3]: 54% | Population Healthy Nuclei (%) [3]: 12% | Population Hoechst High Intensity Objects (%) [3]: 48% | Population Membrane Permeable-Phenotype (%) [3]: 6% | Population Mitochondria Different-Phenotype (%) [3]: 61% | Population Mitotic Cells (%) [3]: 8% | Population Normal (%) [3]: 51% | Population Pyknosed Nuclei (%) [3]: 32% | Population Tubulin-Different-Phenotype (%) [3]: 59% | Total Cell Count [3]: 738 | Population Apoptotic (%) [4]: 38% | Population Fragmented Nuclei (%) [4]: 9% | Population Healthy Nuclei (%) [4]: 32% | Population Hoechst High Intensity Objects (%) [4]: 3% | Population Membrane Permeable-Phenotype (%) [4]: 3% | Population Mitochondria Different-Phenotype (%) [4]: 71% | Population Mitotic Cells (%) [4]: 62% | Population Normal (%) [4]: 96% | Population Pyknosed Nuclei (%) [4]: 57% | Population Tubulin-Different-Phenotype (%) [4]: 80% | Total Cell Count [4]: 179 | Population Apoptotic (%) [5]: 69% | Population Fragmented Nuclei (%) [5]: 14% | Population Healthy Nuclei (%) [5]: 39% | Population Hoechst High Intensity Objects (%) [5]: 15% | Population Membrane Permeable-Phenotype (%) [5]: 1% | Population Mitochondria Different-Phenotype (%) [5]: 98% | Population Mitotic Cells (%) [5]: 30% | Population Normal (%) [5]: 84% | Population Pyknosed Nuclei (%) [5]: 46% | Population Tubulin-Different-Phenotype (%) [5]: 94% | Total Cell Count [5]: 213 | Population Apoptotic (%) [6]: 18% | Population Fragmented Nuclei (%) [6]: 7% | Population Healthy Nuclei (%) [6]: 56% | Population Hoechst High Intensity Objects (%) [6]: 4% | Population Membrane Permeable-Phenotype (%) [6]: 8% | Population Mitochondria Different-Phenotype (%) [6]: 23% | Population Mitotic Cells (%) [6]: 81% | Population Normal (%) [6]: 95% | Population Pyknosed Nuclei (%) [6]: 35% | Population Tubulin-Different-Phenotype (%) [6]: 38% | Total Cell Count [6]: 212 | Population Apoptotic (%) [7]: 87% | Population Fragmented Nuclei (%) [7]: 64% | Population Healthy Nuclei (%) [7]: 11% | Population Hoechst High Intensity Objects (%) [7]: 50% | Population Membrane Permeable-Phenotype (%) [7]: 1% | Population Mitochondria Different-Phenotype (%) [7]: 50% | Population Mitotic Cells (%) [7]: 12% | Population Normal (%) [7]: 49% | Population Pyknosed Nuclei (%) [7]: 24% | Population Tubulin-Different-Phenotype (%) [7]: 51% | Total Cell Count [7]: 958 | Population Apoptotic (%) [8]: 41% | Population Fragmented Nuclei (%) [8]: 5% | Population Healthy Nuclei (%) [8]: 57% | Population Hoechst High Intensity Objects (%) [8]: 2% | Population Membrane Permeable-Phenotype (%) [8]: 5% | Population Mitochondria Different-Phenotype (%) [8]: 68% | Population Mitotic Cells (%) [8]: 58% | Population Normal (%) [8]: 97% | Population Pyknosed Nuclei (%) [8]: 36% | Population Tubulin-Different-Phenotype (%) [8]: 85% | Total Cell Count [8]: 209 | Population Apoptotic (%) [9]: 64% | Population Fragmented Nuclei (%) [9]: 17% | Population Healthy Nuclei (%) [9]: 31% | Population Hoechst High Intensity Objects (%) [9]: 19% | Population Membrane Permeable-Phenotype (%) [9]: 1% | Population Mitochondria Different-Phenotype (%) [9]: 88% | Population Mitotic Cells (%) [9]: 36% | Population Normal (%) [9]: 80% | Population Pyknosed Nuclei (%) [9]: 50% | Population Tubulin-Different-Phenotype (%) [9]: 85% | Total Cell Count [9]: 244 | Population Apoptotic (%) [10]: 16% | Population Fragmented Nuclei (%) [10]: 4% | Population Healthy Nuclei (%) [10]: 80% | Population Hoechst High Intensity Objects (%) [10]: 3% | Population Membrane Permeable-Phenotype (%) [10]: 9% | Population Mitochondria Different-Phenotype (%) [10]: 9% | Population Mitotic Cells (%) [10]: 83% | Population Normal (%) [10]: 96% | Population Pyknosed Nuclei (%) [10]: 14% | Population Tubulin-Different-Phenotype (%) [10]: 38% | Total Cell Count [10]: 337 | Population Apoptotic (%) [11]: 84% | Population Fragmented Nuclei (%) [11]: 64% | Population Healthy Nuclei (%) [11]: 14% | Population Hoechst High Intensity Objects (%) [11]: 52% | Population Membrane Permeable-Phenotype (%) [11]: 0% | Population Mitochondria Different-Phenotype (%) [11]: 34% | Population Mitotic Cells (%) [11]: 15% | Population Normal (%) [11]: 47% | Population Pyknosed Nuclei (%) [11]: 20% | Population Tubulin-Different-Phenotype (%) [11]: 32% | Total Cell Count [11]: 1138 | Population Apoptotic (%) [12]: 41% | Population Fragmented Nuclei (%) [12]: 7% | Population Healthy Nuclei (%) [12]: 69% | Population Hoechst High Intensity Objects (%) [12]: 1% | Population Membrane Permeable-Phenotype (%) [12]: 1% | Population Mitochondria Different-Phenotype (%) [12]: 61% | Population Mitotic Cells (%) [12]: 58% | Population Normal (%) [12]: 98% | Population Pyknosed Nuclei (%) [12]: 23% | Population Tubulin-Different-Phenotype (%) [12]: 84% | Total Cell Count [12]: 290

— ChEMBL document CHEMBL4689842, “EUbOPEN Chemogenomics Library wave 1” (2021)
